Source: ChEMBL document CHEMBL1139747, “Pyridine-2-propanoic acids: Discovery of dual PPARalpha/gamma agonists as antidiabetic agents” (Bioorg Med Chem Lett, 2006)

What was measured:
[1] = target: T1, Peroxisome proliferator-activated receptor alpha (Homo sapiens) (UniProt Q07869); experiment: Agonist activity at human PPAR alpha in HepG2 cells by PPAR-GAL4 transactivation assay relative to GW-2331; format: functional, cell-based
T1 sequence (whole entry): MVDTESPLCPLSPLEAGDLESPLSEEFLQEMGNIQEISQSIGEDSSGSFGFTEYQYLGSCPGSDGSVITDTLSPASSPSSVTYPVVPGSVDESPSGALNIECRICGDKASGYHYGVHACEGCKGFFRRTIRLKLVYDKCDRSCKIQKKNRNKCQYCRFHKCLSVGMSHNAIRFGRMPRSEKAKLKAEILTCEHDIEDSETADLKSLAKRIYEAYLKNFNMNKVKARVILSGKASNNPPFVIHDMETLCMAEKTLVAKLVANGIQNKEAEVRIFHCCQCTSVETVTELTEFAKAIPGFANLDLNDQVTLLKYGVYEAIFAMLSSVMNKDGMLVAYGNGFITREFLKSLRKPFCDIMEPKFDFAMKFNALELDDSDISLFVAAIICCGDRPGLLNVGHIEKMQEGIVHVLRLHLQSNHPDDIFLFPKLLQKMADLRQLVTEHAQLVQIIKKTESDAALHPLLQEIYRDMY
How it was run: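 Human PPARα–GAL4 chimera in HepG2 cells, transactivation read-out. Compounds titrated. EC50 taken as the concentration giving half of the compound's own maximal response. Percent maximal activation expressed relative to GW2331 as the standard full agonist. Where no plateau was reached, only maximal activity was reported.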

[2] = target: T2, Peroxisome proliferator-activated receptor gamma (Homo sapiens, UniProt P37231); experiment: Agonist activity at human PPAR gamma in HepG2 cells by PPAR-GAL4 transactivation assay; format: functional, cell-based
T2 sequence (P37231 whole entry): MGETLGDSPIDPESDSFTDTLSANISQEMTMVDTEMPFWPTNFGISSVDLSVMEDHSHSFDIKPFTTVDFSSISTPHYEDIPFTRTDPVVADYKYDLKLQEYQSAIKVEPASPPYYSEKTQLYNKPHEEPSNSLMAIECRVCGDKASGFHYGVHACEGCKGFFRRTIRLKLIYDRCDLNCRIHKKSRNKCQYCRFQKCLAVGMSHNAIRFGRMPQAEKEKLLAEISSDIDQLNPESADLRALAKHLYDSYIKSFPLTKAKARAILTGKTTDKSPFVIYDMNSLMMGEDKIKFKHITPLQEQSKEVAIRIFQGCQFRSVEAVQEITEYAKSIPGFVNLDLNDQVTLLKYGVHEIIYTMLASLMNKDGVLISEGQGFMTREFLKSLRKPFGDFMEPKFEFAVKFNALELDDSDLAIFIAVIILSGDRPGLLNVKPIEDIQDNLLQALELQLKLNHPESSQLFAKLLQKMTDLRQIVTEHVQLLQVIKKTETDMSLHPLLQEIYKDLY

[3] = target: T3, Peroxisome proliferator-activated receptor alpha (Homo sapiens, UniProt Q07869); experiment: Agonist activity at human PPAR alpha in HepG2 cells by PPAR-GAL4 transactivation assay; format: functional, cell-based
T3 sequence (Q07869 whole entry): T1 sequence (whole entry)

[4] = target: T2, Peroxisome proliferator-activated receptor gamma; experiment: Displacement of radiolabeled darglitazone from human PPAR gamma by SPA assay
[5] = target: T3, Peroxisome proliferator-activated receptor alpha; experiment: Displacement of radiolabeled GW-2331 from human PPAR alpha by SPA assay
[6] = Clearance in iv dosed Sprague-Dawley rat; format: ADME, organism-based; conditions: in vivo
How it was run: (§1)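 Male Sprague–Dawley rats were given the compound both orally and intravenously. Clearance comes from the iv leg. Half-life and AUC come from the oral leg, with AUC reported dose-normalized. Oral bioavailability compares the oral and iv exposures.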

[7] = Half life in orally dosed Sprague-Dawley rat; format: ADME, organism-based; conditions: in vivo, po; how it was run: as §1
Mus musculus [8] = experiment: Reduction of plasma glucose in db/db mouse at 3 mg/kg, po after 8 day; format: functional; parameters: scale not given: the % may be the effect or the level left
Mus musculus [9] = experiment: Reduction of plasma glucose in db/db mouse at 30 mg/kg, po after 8 day; format: functional; parameters: scale not given: the % may be the effect or the level left
Mus musculus [10] = experiment: Reduction of plasma triglycerides in db/db mouse at 3 mg/kg, po after 8 day; format: functional; parameters: scale not given: the % may be the effect or the level left
Mus musculus [11] = experiment: Reduction of plasma triglycerides in db/db mouse at 30 mg/kg, po after 8 day; format: functional; parameters: scale not given: the % may be the effect or the level left
Mus musculus [12] = experiment: Reduction of hematocrit in db/db mouse at 3 mg/kg, po after 8 day; format: functional; parameters: scale not given: the % may be the effect or the level left
Mus musculus [13] = experiment: Reduction of hematocrit in db/db mouse at 30 mg/kg, po after 8 day; format: functional; parameters: scale not given: the % may be the effect or the level left
Mus musculus [14] = experiment: Increase in body weight in db/db mouse at 3 mg/kg, po after 8 day; format: functional
Mus musculus [15] = experiment: Increase in body weight in db/db mouse at 30 mg/kg, po after 8 day; format: functional
[16] = Oral bioavailability in Sprague-Dawley rat; format: ADME, organism-based; conditions: in vivo; how it was run: as §1
[17] = AUC in orally dosed Sprague-Dawley rat; format: ADME, organism-based; conditions: plasma, po; how it was run: as §1
[18] = target: T1, Peroxisome proliferator-activated receptor alpha (Homo sapiens); conditions: 100 uM

Activity [1] [%]	EC50 [2] [nM]	EC50 [3] [nM]	Ki [5] [nM]	SMILES	further results
90				Cc1oc(-c2ccccc2)nc1CCOc1ccc(CC2(C(=O)O)CCCO2)nc1 (stereo unspecified)	
93	12	867		Cc1cccc(-c2nc(CCOc3ccc(CC4(C(=O)O)CCCO4)nc3)c(C)o2)c1 (stereo unspecified)	
100	129	1230	2000	CCOC(Cc1ccc(OCCc2nc(-c3ccccc3)oc2C)cn1)C(=O)O (stereo unspecified)	Ki [4]: 73 nM
6				Cc1oc(-c2ccccc2)nc1CCOc1ccc(C[C@@]2(C(=O)O)CCCO2)nc1	
5	> 10000	> 10000		Cc1oc(-c2ccccc2)nc1CCOc1ccc(CC2(C(=O)O)CCCCO2)nc1 (stereo unspecified)	
95	280	3140	3700	COC(Cc1ccc(OCCc2nc(-c3ccccc3)oc2C)cn1)C(=O)O (stereo unspecified)	Ki [4]: 348 nM
114	335	882	4800	COC(C)(Cc1ccc(OCCc2nc(-c3ccccc3)oc2C)cn1)C(=O)O (stereo unspecified)	Ki [4]: 1600 nM
76		886	840	CCOC(Cc1ccc(OCCCc2nc(-c3ccccc3)oc2C)cn1)C(=O)O (stereo unspecified)	
98	5	1570		COc1cccc(-c2nc(CCOc3ccc(CC4(C(=O)O)CCCO4)nc3)c(C)o2)c1 (stereo unspecified)	

Continued, compound first:

SMILES	Activity [1] [%]	EC50 [2] [nM]	EC50 [3] [nM]	Ki [5] [nM]	further results
COc1ccc(-c2nc(CCOc3ccc(CC4(C(=O)O)CCCO4)nc3)c(C)o2)cc1 (stereo unspecified)	95	105	437	840	
Cc1oc(-c2ccccc2)nc1CCOc1cnc(CC2(C(=O)O)CCCO2)cn1 (stereo unspecified)	77	156	1890	3490	Ki [4]: 160 nM
Cc1oc(-c2ccccc2)nc1CCOc1ccc(C[C@]2(C(=O)O)CCCO2)nc1	97				clearance [6]: 16.7 mL/min/kg; half-life [7]: 1.6 h; Activity (Mus musculus [8]): 74%; Activity (Mus musculus [9]): 94%; Activity (Mus musculus [10]): 105%; Activity (Mus musculus [11]): 119%; Activity (Mus musculus [12]): 4.3%; Activity (Mus musculus [13]): 4.4%; Activity (Mus musculus [14]): 15.5%; Activity (Mus musculus [15]): 20.5%; bioavailability [16]: 58%; AUC [17]: 1200 ng·h/mL
CN(CCOc1ccc(CC2SC(=O)NC2=O)cc1)c1ccccn1 (stereo unspecified) [ROSIGLITAZONE]					Activity (Mus musculus [8]): 51%; Activity (Mus musculus [9]): 74%; Activity (Mus musculus [10]): 83%; Activity (Mus musculus [11]): 106%; Activity (Mus musculus [12]): 1.2%; Activity (Mus musculus [13]): 5.2%; Activity (Mus musculus [14]): 9.5%; Activity (Mus musculus [15]): 17.4%; inhibition [18]: 45%
Cc1oc(-c2ccccc2)nc1CCOc1ncc(CC2(C(=O)O)CCCO2)cn1 (stereo unspecified)	58	2500	> 10000		
Cc1oc(-c2ccc(Cl)cc2)nc1CCOc1ccc(CC2(C(=O)O)CCCO2)nc1 (stereo unspecified)	122	130	48		
